Measurements published in ChEMBL document CHEMBL1124103, “Potential antitumor agents. 56. "Minimal" DNA-intercalating ligands as antitumor drugs: phenylquinoline-8-carboxamides” (J Med Chem, 1988).
“And” between values parts separate entries of the source, which are not always exact repeats. Equal values may be shown once.

Columns and labels:
[1] = species on record: Mus musculus; assay: Percentage increase in lifespan of treated animals(at the optimal dose) compared to controls. Average lifespan of control animals was 17 days (Lewis lung carcinoma cells).; format: functional
[2] = species on record: Mus musculus; assay: Percentage increase in lifespan of treated animals(at the optimal dose) compared to controls. Average lifespan of control animals was 11 days (P388).; format: functional
[3] = tested on: Nucleic Acid; assay: Displacement of ethidium from poly(dA/T) or poly(dG/C)-DNA; format: nucleic-acid assay
Procedure, shortened: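 Association constants (M⁻¹) for binding to poly[d(AT)] and poly[d(GC)] measured by ethidium displacement, assuming ligand and ethidium compete for intercalation sites; reported as log K.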

[4] = Ionization constant of chromophore measured by UV spectroscopy in 20% dimethylformamide.; format: physicochemical
Procedure, shortened: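 Chromophore pKa measured by UV spectroscopy in 20% dimethylformamide.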

[5] = tested on: Mus musculus; assay: Optimal dose administered intraperitoneally on days 1,5 and 9 after intraperitoneal inoculation of P388 leukemia cells.; format: functional
[6] = tested on: Mus musculus; assay: Optimal dose administered intraperitoneally on days 5,9 and 13 after intravenous inoculation of lewis lung carcinoma cells.; format: functional
[7] = tested on: L1210; assay: Compound concentration that reduces cell growth of L1210 leukemia cultures to 50% of controls after 70h.; format: functional, cell-based; conditions: Mus musculus, L1210, 70 h
[8] = tested on: Mus musculus; assay: Percentage increase in lifespan of treated animals(at 100 mg/kg optimal dose) compared to controls. Average lifespan of control animals was 17 days (Lewis lung carcinoma cells).

Compound	ILSmax [1]	ILSmax [2]	Log K [3]	pKa [4]	OD [5] [mg/kg]	OD [6] [mg/kg]	IC50 [7] [nM]	ILS max [1] [%]	ILS max [2] [%]	ILS max [8] [%]
CN(C)CCNC(=O)c1cc(-c2ccccc2)cc2cccnc12	31	29	6.12 and 5.96	2.93	65	100	910	–	–	–
CN(C)CCNC(=O)c1cccc2cc(-c3ccccc3)cnc12	–	–	5.68 and 5.7	2.58	100	100	2600	<40	27	–
CN(C)CCNC(=O)c1cccc2c(-c3ccccc3)ccnc12	–	–	4.73 and 4.77	3.04	150	–	14700	–	<20	–
CN(C)CCNC(=O)c1cccc2ccc(-c3ccccc3)nc12	–	–	5.97 and 5.92	2.75	100	100	1300	–	91	70
CN(C)CCNC(=O)c1cccc2cccnc12	–	–	5.12 and 5.17	–	100	–	> 25000	–	<20	–
CN(C)CCNC(=O)c1ccc(-c2ccccc2)c2cccnc12	–	–	4.74 and 4.79	3.13	100	–	13700	–	<20	–
CN(C)CCNC(=O)c1cccc2cc3ccccc3nc12	–	–	–	–	66	100	–	–	91	–
